# High-throughput results (PubChem)
# An excerpt weighted towards active compounds, which were near 4.6% of everything screened.
# TAAR1 antag – human TAAR1 antagonists, primary screen, Fluo-8 calcium fluorescence, CHO RD-HGA16 cells. Trace amine-associated receptor 1 (Homo sapiens), Q96RJ0. antagonist. inhibition, % at 3 µM. 1.5% of 360,000 active. AID 624466, 2012;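 active = inhibition above a per-plate cutoff, the mean inhibition of test compounds on that plate plus 3 SD, cut at about 49% in these data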;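 note: 0% = DMSO plus EC80 beta-PEA response and 100% = DMSO alone without agonist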
# Target sequence (Q96RJ0 whole entry, looked up): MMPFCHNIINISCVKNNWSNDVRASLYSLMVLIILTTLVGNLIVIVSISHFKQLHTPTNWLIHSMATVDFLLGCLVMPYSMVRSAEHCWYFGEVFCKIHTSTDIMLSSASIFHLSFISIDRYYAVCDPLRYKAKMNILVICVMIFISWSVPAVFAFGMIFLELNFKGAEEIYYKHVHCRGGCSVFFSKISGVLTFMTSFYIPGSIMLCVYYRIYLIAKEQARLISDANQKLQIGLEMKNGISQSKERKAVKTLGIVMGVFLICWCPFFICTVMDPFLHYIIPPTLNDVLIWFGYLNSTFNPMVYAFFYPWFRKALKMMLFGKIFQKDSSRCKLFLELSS
#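 Assay system: RD-HGA16 CHO cells with stable hTAAR1 and Gα16 / Reagent: EC80 β-phenethylamine stimulus / Doses: 3 µM, single point / Timing: dye loading 75 min at 37 °C, then 30 min room temperature / Measured by: Fluo-8 intracellular calcium dye fluorescence, real-time kinetic reads / Controls: vehicle wells and EC80 agonist wells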
# OX1R antag-1 – antagonists of human orexin 1 receptor (OX1R); Orexin/Hypocretin receptor type 1 (Homo sapiens), O43613; OX1R-expressing cells, FRET antagonist read-out; inhibition, % at 6.6 µM; 1.8% of 330,000 active; in the data active = inhibition mostly above about 38%, no sharp cut-off; inactive = mostly below about 40%;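 note: 0% = agonist challenge alone and 100% = reference antagonist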
# TAAR1 ag – human TAAR1 agonists, primary screen, Fluo-8 calcium fluorescence, CHO RD-HGA16 cells; vehicle wells 0%, saturating PEA agonist 100%; AID 624467, 2012; 0.99% of 360,000 active; activation, % at 3 µM;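 active = activation above the mean activation of all test compounds in the run plus 3 SD, cut at about 38% in these data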
#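 System: CHO RD-HGA16 cells carrying human TAAR1 plus Gα16; Incubation: 17-24 h seeding, 75 min 37 °C dye, 30 min RT; Measured by: Fluo-8 fluorescence, 5 s baseline then 140 s kinetic read; Control set: DMSO and PEA EC100; Replication: single well for each compound.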
# GPR7 antag – GPR7 receptor antagonists, primary screen, cell-based, fluorescence, single concentration; AID 1861, 2009; GPR7-expressing cells, fluorescence antagonist assay; 1.1% of 290,000 active; inhibition, % at 4.4 µM; in the data active = inhibition above about 16%, passing the limit was not always enough;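 note: cells stimulated with the agonist NPW; 0% = agonist with vehicle and 100% = vehicle without agonist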
# Target sequence (P48145 whole entry, looked up): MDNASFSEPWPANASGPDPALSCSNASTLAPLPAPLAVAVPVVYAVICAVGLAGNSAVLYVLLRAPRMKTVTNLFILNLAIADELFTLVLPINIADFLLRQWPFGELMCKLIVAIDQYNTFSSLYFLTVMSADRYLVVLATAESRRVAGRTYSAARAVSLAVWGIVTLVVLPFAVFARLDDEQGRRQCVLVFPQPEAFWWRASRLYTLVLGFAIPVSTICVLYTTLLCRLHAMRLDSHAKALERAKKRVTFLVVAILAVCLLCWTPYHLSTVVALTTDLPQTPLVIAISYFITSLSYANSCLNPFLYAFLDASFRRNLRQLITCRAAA
# CHO parental Ca – ATP-evoked calcium signal inhibitors, parental CHO, primary screen, counter-screen for OX1R antagonist project, cell-based, fluorescence, Fluo-8 calcium dye. parental CHO-K1, ATP-induced calcium, Fluo-8 fluorescence. inhibition, % at 5.6 µM. 0.63% of 330,000 active. AID 463079, 2010;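 active = inhibition above that plate's mean sample inhibition plus 3 SD, cut at about 26% in these data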;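 note: 0% = ATP-challenged DMSO wells and 100% = DMSO wells without ATP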
#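 Assay system: parental CHO cells; Read-out basis: percent inhibition of ATP-evoked calcium rise, normalized to controls; Benchmarks: ATP and no-ATP DMSO wells; Compound dosing: single nominal dose of 5.6 µM per compound; Signal: Fluo-8 calcium dye fluorescence; Also added: ATP as calcium-mobilizing challenge; Repeats: singlicate.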
# OX1R antag-2 – OX1R (HCRTR1) antagonists, primary screen, fluorescence, CHO/OX1R cells, Fluo-8 calcium, orexin A. 0.43% of 330,000 active. Fluo-8 calcium fluorescence. inhibition, % at 5 µM;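 active = inhibition above its plate's threshold, mean inhibition of all tested compounds on the plate plus 3 SD, cut at about 37% in these data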;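 note: 0% = orexin A challenge wells and 100% = SB-334867-A antagonist wells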
# Starred values were filed as active, the others as inactive; x = not tested or not shown; + = active, no number.
SMILES,TAAR1 antag,OX1R antag-1,TAAR1 ag,GPR7 antag,CHO parental Ca,OX1R antag-2
O=S(=O)(c1ccc(Cl)cc1)n1cccn1,-19,14,2,5,12,10
O=C(OCc1nnc(-c2ccccc2)o1)c1ccc([N+](=O)[O-])s1,14,47*,6,x,-4,2
CCc1ccc2nc(N(CCCN(C)C)C(=O)c3ccc(S(=O)(=O)N4CCc5ccccc5C4)cc3)sc2c1,17,2,36,7,-20,-18
CC1CC(C)CN(C(=O)c2cc(-c3ccncc3)nc3ccccc23)C1 (centres undefined),-16,14,3,x,-37,-11
C=CCn1c(SCCC)nc(O)cc1=O,-17,0,61*,-3,-14,-13
CNC(=O)C[C@@H]1C(=O)N(c2ccc(OC)cc2)CC1(C)C,2,x,-1,x,x,x
CCCn1c(O)c(N=NC(=O)CNC(=O)c2cccnc2)c2ccccc21,-7,47,5,0,-20,-2
Cc1cccc(-c2noc(CN(C(=O)CCc3ccccc3)C(C)C)n2)c1,-2,13,12,-2,42*,-21
Cc1c(C(=O)N2CCOCC2)sc2nc(-c3ccccc3)cn12,-3,16,10,-7,-3,-13
CCCCNc1c(-c2ccc(SC3CCCCC3)cc2)nc2ccccn12,30,31,-1,x,80*,41
COc1ccc(-n2ccnc2CN2CCCC(CO)(Cc3cccc(OC)c3)C2)cc1 (centres undefined),-5,41,5,-9,-21,-33
CC1=Nc2ccccc2/C1=C\c1nc(-c2ccccc2)oc1O,28,26,7,-2,14,19
CCc1nc2ccc(C(=O)NCCCN3CCCC3=O)cn2c1N(CC)C(C)=O,-21,x,3,x,x,x
CCc1cc2c(COC(=O)CCNS(=O)(=O)c3cccc(C(F)(F)F)c3)cc(=O)oc2cc1O,53*,3,3,x,-3,5
CCc1ccc(C(C)NC(=O)Cn2cnc3c(=O)n(C)c(=O)n(C)c32)cc1 (centres undefined),1,2,38*,-5,-11,-15
COc1ccc(CCNC(=O)C2CC3Cn4c(nc5cc6ccccc6cc54)C3N2C)cc1 (centres undefined),-3,29,20,x,1,-13
Cc1cc(-c2ccc(N=Nc3c(S(=O)(=O)O)cc4cc(S(=O)(=O)O)cc(N)c4c3O)c(C)c2)ccc1N=Nc1c(S(=O)(=O)O)cc2cc(S(=O)(=O)O)cc(N)c2c1O,x,+,x,x,-3,5
Cc1cc(Cl)ccc1NC(=O)CN1CCC(C(O)(c2ccccc2)c2ccccc2)CC1,15,1,56*,-1,-21,-21
COc1cccc(-c2cnc(C(O)c3ccc(Cl)c(F)c3)[nH]2)c1 (centres undefined),-2,x,4,x,x,x
COCCNCCCOc1ccc(C(C)(C)c2ccccc2)cc1,-21,21,24,-5,-13,-12
COc1ccccc1NC(=O)Cn1nnc(-c2ccccc2NS(=O)(=O)c2ccccc2)n1,57*,33,3,-3,18,15
CC1=Nc2ccccc2/C1=C/c1sc(=N)n(-c2nccs2)c1O,x,41,x,0,47*,64*
Cc1c(-c2nc(N)nc(Nc3ccccc3F)n2)oc2ccccc12,-8,39*,10,-2,-2,-5
O=C1NC(=S)S/C1=C\C=C\c1ccc([N+](=O)[O-])o1,72*,x,58*,5,x,x
O=C(Nc1ccccc1)Nc1cccc(-c2nnco2)c1,-6,14,44*,-6,-9,-39
SMILES,TAAR1 antag,OX1R antag-1,TAAR1 ag,GPR7 antag,CHO parental Ca,OX1R antag-2
O=C1c2c(O)cccc2Cc2cccc(O)c21,104*,11,-2,x,4,7
C[C@H]1CN(C(=O)OC(C)(C)C)CCN1c1ccc(N2CC[C@H](O)C2)c(C#N)c1,-3,x,8,x,x,x
O=c1cc2oc3cc(O)c(O)cc3c(-c3ccccc3[N+](=O)[O-])c-2cc1O,-5,12,1,2,14,-1
COc1ccc(C)cc1NC(=O)c1nn(-c2ccccc2)cc1OC,30,48*,-5,-19,-17,17
NC(=O)c1nsc(C(=O)N(c2cccc(F)c2)C(C(=O)NCc2ccccc2)c2ccc(O)cc2)c1N (centres undefined),52*,46,18,-11,2,-9
Cc1cc(NC(=O)C2C3C(=O)N(CCC(C)C)C(C(=O)NCc4ccccc4)C34C=CC2(C)O4)no1 (centres undefined),4,46*,9,-10,2,-2
CC(C)OCCCNC(=O)C1CCN(S(=O)(=O)c2ccc3nc4c(c(C(=O)O)c3c2)CCCCC4)CC1,4,3,6,-15,-8,-3
C[C@H]1CN([C@@H](C)CO)C(=O)c2cccc(NC(=O)Nc3ccc(C(F)(F)F)cc3)c2O[C@@H]1CN(C)Cc1ccc(Cl)c(Cl)c1,51*,16,15,x,-15,-24
CCC1NC(=O)c2cccnc2-n2c1nc1cc(F)ccc1c2=O (centres undefined),-5,x,1,x,x,x
COC(=O)c1cc2c(c3c4cc(F)ccc4n(S(=O)(=O)c4ccc(C)cc4)c13)C(=O)N(Cc1ccccc1)C2,-34,x,-1,x,x,x
O=C(c1cccc(F)c1)N1CCN(C2CCCCC2)CC1,-20,1,6,13,-14,5
CC1CC(C)CN(C(=O)c2ccc3c(c2)N(Cc2ccccc2)CCS3)C1 (centres undefined),x,15,x,-5,47*,-30
CCn1nc(C(=O)N2CCN(Cc3nc4ccccc4s3)CC2)c2ccccc2c1=O,57*,12,33,x,-9,-20
O=C(CN1C(=O)C2C3C=CC(C3)C2C1=O)OCC(=O)c1ccc(Cl)cc1 (centres undefined),0,x,2,-7,x,x
CCOC(=O)Cc1cnc(NC(=O)Cn2nnc(-c3ccc(OCC)cc3)n2)s1,5,2,34,6,-14,-9
COc1ccc(C)cc1NC(=O)CCNS(=O)(=O)c1cccc2nonc12,-1,71*,2,-12,-11,-21
COC(=O)c1cc(NC(=O)CN(c2ccccc2OC)S(=O)(=O)c2ccccc2)ccc1Cl,51*,17,7,13,-10,0
Clc1ccc(CON/C=N/c2ncnc3sccc23)c(Cl)c1,24,45*,6,-13,23,-9
CSc1ncnc2c1ncn2CCCNCC(c1ccccc1)c1ccccc1,3,x,8,x,x,x
CC(C)(C)n1nnnc1C(c1cccs1)N(Cc1ccc(Cl)cc1)CC1CCCO1 (centres undefined),-7,9,-1,-10,38*,-44
Cc1cccc(OCCC(=O)Nc2ccc(C)c(S(=O)(=O)N3CCOCC3)c2)c1,5,11,8,x,-9,-6
COc1cccc(N=Nc2c(N)[nH]n3c(=O)cc(-c4ccccc4)nc23)c1,2,0,4,14,-19,-10
Cc1ccc(C(=O)Nc2ccc(Oc3cccc(C(F)(F)F)c3)nc2)cc1,32,14,40*,-24,-1,-11
CCOC(=O)c1nc(C)n(-c2ccc(Cl)cc2)n1,2,4,4,-2,-7,-17
